Columns and labels:
[1] = biological target: T1, Sodium-dependent serotonin transporter (Homo sapiens, UniProt P31645); test: biochemical; format: cell-based, HEK293
[2] = biological target: T1, Sodium-dependent serotonin transporter; test: biochemical; format: cell-based, HEK293; remark: listed apart in the source
[3] = biological target: T2, 5-hydroxytryptamine receptor 1A (Rattus norvegicus, UniProt P19327); test: Displacement of [3H]8-OH-DPAT from 5HT1A receptor in rat cortical membrane; format: cell membranes
T2 sequence (P19327 whole entry): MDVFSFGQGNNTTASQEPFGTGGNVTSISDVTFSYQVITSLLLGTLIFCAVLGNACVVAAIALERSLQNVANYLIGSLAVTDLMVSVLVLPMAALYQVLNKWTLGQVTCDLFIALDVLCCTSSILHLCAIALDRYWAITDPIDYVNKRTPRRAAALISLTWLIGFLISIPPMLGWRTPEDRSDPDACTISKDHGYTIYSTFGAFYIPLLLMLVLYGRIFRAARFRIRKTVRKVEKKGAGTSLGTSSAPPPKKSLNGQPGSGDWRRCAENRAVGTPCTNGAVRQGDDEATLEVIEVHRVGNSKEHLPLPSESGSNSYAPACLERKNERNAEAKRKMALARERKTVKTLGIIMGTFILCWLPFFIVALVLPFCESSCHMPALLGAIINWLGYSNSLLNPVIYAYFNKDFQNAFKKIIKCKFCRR
Outline: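 Cortex from female SPRD rats (~200 g), homogenized and washed in 50 mM Tris-HCl pH 7.4. Membranes in 50 mM Tris-HCl pH 7.4, 4 mM CaCl2, 0.1% ascorbic acid with 0.3 nM radioligand and 6-12 test concentrations, 21 °C for 60 min. Nonspecific: 10 uM serotonin. GF/B filtration, scintillation counting.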

[4] = biological target: Sodium-dependent noradrenaline transporter (Homo sapiens, UniProt P23975); test: Displacement of [3H]nisoxetine from human NET expressed in HEK293 cells; format: cell-based
Outline: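 Stably transfected HEK293 membrane preparation (50-80 ug protein/tube) in 50 mM Tris-HCl pH 7.4, 120 mM NaCl, 5 mM KCl. 0.5 nM radioligand with 6-12 test concentrations, 21 °C for 60 min. Nonspecific: 100 uM protriptyline. GF/B filtration, scintillation counting. Triplicates per experiment; IC50 by nonlinear fitting, converted to Ki.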

[5] = biological target: Sodium-dependent dopamine transporter (Homo sapiens, UniProt Q01959); test: Displacement of [3H]WIN-35428 from human DAT expressed in HEK293 cells; format: cell-based
Outline: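 Stably transfected HEK293 membrane preparation (50-80 ug protein/tube) in 50 mM Tris-HCl pH 7.4, 100 mM NaCl. 0.5 nM radioligand with 6-12 test concentrations, on ice for 120 min. Nonspecific: 10 uM GBR12909. GF/B filtration, ice-cold Tris washes, scintillation counting. Triplicates per experiment; IC50 by iterative nonlinear fitting, converted to Ki.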

Chain of Sodium-dependent dopamine transporter (Q01959 whole entry): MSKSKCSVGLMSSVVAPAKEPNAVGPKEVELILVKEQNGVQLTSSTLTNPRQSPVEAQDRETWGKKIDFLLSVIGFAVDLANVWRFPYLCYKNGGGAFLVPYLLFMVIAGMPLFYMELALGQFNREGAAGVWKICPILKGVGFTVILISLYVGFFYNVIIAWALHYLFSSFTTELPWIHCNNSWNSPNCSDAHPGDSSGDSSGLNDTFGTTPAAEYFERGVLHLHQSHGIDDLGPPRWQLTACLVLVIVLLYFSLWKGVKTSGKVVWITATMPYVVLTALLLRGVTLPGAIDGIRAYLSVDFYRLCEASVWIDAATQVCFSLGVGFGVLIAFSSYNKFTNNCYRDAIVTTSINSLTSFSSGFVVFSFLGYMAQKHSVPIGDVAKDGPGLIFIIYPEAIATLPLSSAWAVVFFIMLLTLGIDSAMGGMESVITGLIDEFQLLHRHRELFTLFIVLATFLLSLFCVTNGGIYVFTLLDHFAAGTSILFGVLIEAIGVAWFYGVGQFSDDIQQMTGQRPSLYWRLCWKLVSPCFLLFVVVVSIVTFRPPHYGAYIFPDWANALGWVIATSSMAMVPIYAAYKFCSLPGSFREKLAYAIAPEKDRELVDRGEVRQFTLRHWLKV
T1 sequence (P31645 whole entry): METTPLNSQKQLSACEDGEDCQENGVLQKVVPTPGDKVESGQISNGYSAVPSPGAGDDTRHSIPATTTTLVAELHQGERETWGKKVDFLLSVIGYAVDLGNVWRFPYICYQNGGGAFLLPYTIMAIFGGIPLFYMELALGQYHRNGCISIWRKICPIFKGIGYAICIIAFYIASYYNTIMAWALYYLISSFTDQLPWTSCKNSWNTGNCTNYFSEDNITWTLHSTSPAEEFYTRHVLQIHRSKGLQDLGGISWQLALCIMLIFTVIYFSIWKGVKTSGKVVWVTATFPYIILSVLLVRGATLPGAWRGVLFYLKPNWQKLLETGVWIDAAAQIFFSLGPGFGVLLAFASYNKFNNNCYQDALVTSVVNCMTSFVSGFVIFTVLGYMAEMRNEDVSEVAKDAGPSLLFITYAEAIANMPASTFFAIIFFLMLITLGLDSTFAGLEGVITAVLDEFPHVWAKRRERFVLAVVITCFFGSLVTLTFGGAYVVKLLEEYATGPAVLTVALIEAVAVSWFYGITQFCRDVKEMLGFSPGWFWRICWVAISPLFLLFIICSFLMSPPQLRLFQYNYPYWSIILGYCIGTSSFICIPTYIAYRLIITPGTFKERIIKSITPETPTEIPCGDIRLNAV
Chain of Sodium-dependent noradrenaline transporter (P23975 whole entry): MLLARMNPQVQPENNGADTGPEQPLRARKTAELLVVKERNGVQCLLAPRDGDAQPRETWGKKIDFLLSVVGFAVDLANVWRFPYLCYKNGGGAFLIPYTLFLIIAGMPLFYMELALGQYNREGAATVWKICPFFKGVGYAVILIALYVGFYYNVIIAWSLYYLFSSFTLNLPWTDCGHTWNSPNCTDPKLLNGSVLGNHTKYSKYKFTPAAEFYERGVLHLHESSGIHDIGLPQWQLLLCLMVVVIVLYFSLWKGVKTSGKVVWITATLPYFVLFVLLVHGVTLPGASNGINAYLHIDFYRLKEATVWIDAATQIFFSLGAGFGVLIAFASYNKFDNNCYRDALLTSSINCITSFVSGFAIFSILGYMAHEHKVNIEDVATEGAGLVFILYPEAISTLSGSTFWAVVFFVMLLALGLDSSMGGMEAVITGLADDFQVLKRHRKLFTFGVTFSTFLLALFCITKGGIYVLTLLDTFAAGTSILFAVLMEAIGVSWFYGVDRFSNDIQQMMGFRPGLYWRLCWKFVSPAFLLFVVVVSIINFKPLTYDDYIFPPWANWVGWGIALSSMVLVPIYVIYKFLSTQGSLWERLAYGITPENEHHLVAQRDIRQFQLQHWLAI

| SMILES | Ki [1] | Ki [2] | Ki [3] | Ki [4] | Ki [5] |
| --- | --- | --- | --- | --- | --- |
| [11CH3]Oc1cccc2c1CCN(CCCc1c[nH]c3ccc(F)cc13)C2 | 6.46 nM | 44.7 nM | 164 nM | 2880 nM | 1480 nM |
| [11CH3]Oc1ccc2c(c1)CCN(CCCc1c[nH]c3ccc(I)cc13)C2 | 374 nM | 1110 nM | 685 nM | 712 nM | 3650 nM |
| [11CH3]Oc1ccc2c(c1)CCN(CCCc1c[nH]c3ccc(Br)cc13)C2 | 11.4 nM | 13.3 nM | 50 nM | 2770 nM | 1030 nM |
| [11CH3]Oc1cccc2c1CCN(CCCc1c[nH]c3ccc(Br)cc13)C2 | 1910 nM | 2980 nM | 1990 nM | 6600 nM | 3490 nM |
| [11CH3]Oc1cccc2c1CCN(CCCc1c[nH]c3ccc(I)cc13)C2 | 213 nM | 2660 nM | 1120 nM | 1810 nM | 1160 nM |
| [11CH3]Oc1ccc2c(c1)CCN(CCCc1c[nH]c3ccc(F)cc13)C2 | 4.11 nM | 25.3 nM | 54 nM | 1680 nM | 2490 nM |
| CNC(C)Cc1ccc2c(c1)OCO2 (configuration not stated) [MIDOMAFETAMINE] | 0.73 nM | 2.03 nM | – | – | – |

Reference: ChEMBL document CHEMBL1150402, “Carbon-11 labeled indolylpropylamine analog as a new potential PET agent for imaging of the serotonin transporter” (Bioorg Med Chem, 2008)
